Test results reported in ChEMBL document CHEMBL3822407, “Design, synthesis and antiproliferative activity of novel 5-nitropyrimidine-2,4-diamine derivatives bearing alkyl acetate moiety” (Eur J Med Chem, 2016).
≈ marks a conversion by molar mass, not a printed value.

Columns and labels:
HepG2 [1] = test: Antiproliferative activity against human HepG2 cells after 48 hrs by MTT assay; format: functional, cell-based; settings: HepG2, 48 h
Outline: (§1)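 Cells kept in DMEM with 10% FBS and plated at 5 × 10³ per well, then allowed 24 h to attach at 37 °C. Compounds were dissolved as 20 mM DMSO stocks, diluted in medium to a range of concentrations, and applied for 48 h at 37 °C under 5% CO2, with 0.1% DMSO as control. MTT was added for 4 h, formazan dissolved in DMSO, and A570 read. IC50 is the mean of three independent experiments run in quadruplicate.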

MDA-MB-231 = test: Antiproliferative activity against human MDA-MB-231 cells after 48 hrs by MTT assay; format: functional, cell-based; settings: MDA-MB-231, 48 h; outline: as §1
A549 = test: Antiproliferative activity against human A549 cells after 48 hrs by MTT assay; format: functional, cell-based; settings: A549, 48 h; outline: as §1
MCF7 = test: Antiproliferative activity against human MCF7 cells after 48 hrs by MTT assay; format: functional, cell-based; settings: MCF7, 48 h; outline: as §1
HepG2 [2] = test: Cell cycle arrest in human HepG2 cells assessed as accumulation at G2/M phase at 1 uM after 48 hrs by propidium iodide staining based flow cytometry (reference value: 21.54%); format: functional
Outline: (§2)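 HepG2 cells grown to about 70% confluence and exposed to […] of compound for 48 h. Cells were then trypsinized, washed in PBS and fixed overnight in ice-cold 70% ethanol. They were treated with RNase (50, final) at 37 °C for 30 min, stained with propidium iodide (50, final), and phase distribution was measured by flow cytometry.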

HepG2 [3] = test: Cell cycle arrest in human HepG2 cells assessed as accumulation at G2/M phase at 20 uM after 48 hrs by propidium iodide staining based flow cytometry (reference value: 21.54%); format: functional; outline: as §2
HepG2 [4] = test: Cell cycle arrest in human HepG2 cells assessed as accumulation at subG1 phase at 5 uM after 48 hrs by propidium iodide staining based flow cytometry (reference value: 2.09%); format: functional; outline: as §2
HepG2 [5] = test: Cell cycle arrest in human HepG2 cells assessed as accumulation at subG1 phase at 1 uM after 48 hrs by propidium iodide staining based flow cytometry (reference value: 2.09%); format: functional; outline: as §2
[6] = Solubility in water at pH 1; format: physicochemical
[7] = Solubility in water at pH 6.4; format: physicochemical
HepG2 [8] = test: Cell cycle arrest in human HepG2 cells assessed as accumulation at subG1 phase at 10 uM after 48 hrs by propidium iodide staining based flow cytometry (reference value: 2.09%); format: functional; outline: as §2
HepG2 [9] = test: Cell cycle arrest in human HepG2 cells assessed as accumulation at subG1 phase at 20 uM after 48 hrs by propidium iodide staining based flow cytometry (reference value: 2.09%); format: functional; outline: as §2
HepG2 [10] = test: Cell cycle arrest in human HepG2 cells assessed as accumulation at G0/G1 phase at 10 uM after 48 hrs by propidium iodide staining based flow cytometry (reference value: 44.28%); format: functional; outline: as §2
HepG2 [11] = test: Cell cycle arrest in human HepG2 cells assessed as accumulation at G0/G1 phase at 1 uM after 48 hrs by propidium iodide staining based flow cytometry (reference value: 44.28%); format: functional; outline: as §2
HepG2 [12] = test: Cell cycle arrest in human HepG2 cells assessed as accumulation at S phase at 20 uM after 48 hrs by propidium iodide staining based flow cytometry (reference value: 28.95%); format: functional; outline: as §2
HepG2 [13] = test: Cell cycle arrest in human HepG2 cells assessed as accumulation at S phase at 10 uM after 48 hrs by propidium iodide staining based flow cytometry (reference value: 28.95%); format: functional; outline: as §2
HepG2 [14] = test: Cell cycle arrest in human HepG2 cells assessed as accumulation at G0/G1 phase at 20 uM after 48 hrs by propidium iodide staining based flow cytometry (reference value: 44.28%); format: functional; outline: as §2
HepG2 [15] = test: Cell cycle arrest in human HepG2 cells assessed as accumulation at G2/M phase after 48 hrs by propidium iodide staining based flow cytometry; format: functional; outline: as §2
HepG2 [16] = test: Cell cycle arrest in human HepG2 cells assessed as accumulation at S phase at 1 uM after 48 hrs by propidium iodide staining based flow cytometry (reference value: 28.95%); format: functional; outline: as §2
HepG2 [17] = test: Cell cycle arrest in human HepG2 cells assessed as accumulation at G0/G1 phase at 5 uM after 48 hrs by propidium iodide staining based flow cytometry (reference value: 44.28%); format: functional; outline: as §2
HepG2 [18] = test: Potency index, ratio of fluorouracil IC50 to compound IC50 for human HepG2 cells; format: functional
HepG2 [19] = test: Cell cycle arrest in human HepG2 cells assessed as accumulation at S phase at 5 uM after 48 hrs by propidium iodide staining based flow cytometry (reference value: 28.95%); format: functional; outline: as §2
HepG2 [20] = test: Cell cycle arrest in human HepG2 cells assessed as accumulation at G2/M phase at 10 uM after 48 hrs by propidium iodide staining based flow cytometry (reference value: 21.54%); format: functional; outline: as §2
HepG2 [21] = test: Cell cycle arrest in human HepG2 cells assessed as accumulation at G2/M phase at 5 uM after 48 hrs by propidium iodide staining based flow cytometry (reference value: 21.54%); format: functional; outline: as §2

Structure (SMILES)	IC50 (HepG2 [1]) [µM]	IC50 (MDA-MB-231) [µM]	IC50 (A549) [µM]	IC50 (MCF7) [µM]	other results
CCOC(=O)CN(Cc1ccccc1)c1nc(Nc2cc(OC)c(OC)c(OC)c2)ncc1[N+](=O)[O-]	37.8	40.4	> 100	> 100	
CCOC(=O)CNc1nc(NC2CCN(S(C)(=O)=O)CC2)ncc1[N+](=O)[O-]	> 100	80.7	> 100	> 100	
CCOC(=O)CN(Cc1ccccc1)c1nc(Nc2ccccc2)ncc1[N+](=O)[O-]	44.4	> 100	> 100	> 100	
CCOC(=O)CN(Cc1ccccc1)c1nc(NCc2ccccc2)ncc1[N+](=O)[O-]	20.9	82.4	> 100	> 100	
CCOC(=O)CNc1nc(Nc2cccc(OC)c2)ncc1[N+](=O)[O-]	> 100	31.3	36.1	35.8	
CCOC(=O)CN(Cc1ccccc1)c1nc(NC2CCN(S(C)(=O)=O)CC2)ncc1[N+](=O)[O-]	57.1	75.8	> 100	> 100	
CCOC(=O)CNc1ncc([N+](=O)[O-])c(N(CC(=O)OCC)Cc2ccccc2)n1	44.5	92.5	> 100	> 100	
COC(=O)CN(C)c1nc(NCc2ccccc2)ncc1[N+](=O)[O-]	> 100	61.1	79.4	85.9	
CCOC(=O)CNc1nc(NCc2ccccc2)ncc1[N+](=O)[O-]	> 100	22.3	74.4	52.4	
CCOC(=O)CN(Cc1ccccc1)c1nc(NCc2cccc(OC)c2)ncc1[N+](=O)[O-]	33.6	80.7	> 100	57.4	
CCOC(=O)CN(Cc1ccccc1)c1nc(Nc2cccc(OC)c2)ncc1[N+](=O)[O-]	27.6	47.2	> 100	> 100	
CCOC(=O)CNc1nc(Nc2ccc(Cl)cc2)ncc1[N+](=O)[O-]	> 100	55.5	> 100	> 100	
CCOC(=O)CNc1nc(Nc2ccc(OC)cc2)ncc1[N+](=O)[O-]	> 100	32.6	> 100	> 100	
COC(=O)CN(C)c1nc(Nc2cc(OC)c(OC)c(OC)c2)ncc1[N+](=O)[O-]	26.2	25.9	> 100	42	
COC(=O)CN(C)c1nc(Nc2cccc(OC)c2)ncc1[N+](=O)[O-]	73.4	58	31.9	93.7	
COC(=O)CN(C)c1nc(NCCc2ccccc2)ncc1[N+](=O)[O-]	86.7	44.8	37	32.5	
CCOC(=O)CN(Cc1ccccc1)c1nc(Nc2ccc(Cl)cc2)ncc1[N+](=O)[O-]	30.9	34.4	> 100	> 100	
CCOC(=O)CNc1nc(Nc2ccccc2)ncc1[N+](=O)[O-]	> 100	54.3	> 100	> 100	
COC(=O)CN(C)c1nc(Nc2ccc(Cl)cc2)ncc1[N+](=O)[O-]	49.8	21.2	23.5	60.7	
CCOC(=O)CNc1nc(NCCc2ccccc2)ncc1[N+](=O)[O-]	71.1	21.9	48.2	> 100	
COC(=O)CN(C)c1nc(Nc2ccccc2)ncc1[N+](=O)[O-]	> 100	> 100	> 100	> 100	
COC(=O)CN(C)c1nc(NC2CCN(S(C)(=O)=O)CC2)ncc1[N+](=O)[O-]	> 100	59.6	> 100	> 100	
O=c1[nH]cc(F)c(=O)[nH]1 [FLUOROURACIL]				30.4	
CCOC(=O)CN(Cc1ccccc1)c1nc(NCCc2ccccc2)ncc1[N+](=O)[O-]	10.4	22.3	87.3	21	Activity (HepG2 [2]): 25.46%; Activity (HepG2 [3]): 36.85%; Activity (HepG2 [4]): 3.85%; Activity (HepG2 [5]): 5.08%; solubility [6]: 80.5 µg/mL (≈ 185 µM); solubility [7]: 3 µg/mL (≈ 6.89 µM); Activity (HepG2 [8]): 4.8%; Activity (HepG2 [9]): 4.91%; Activity (HepG2 [10]): 30.91%; Activity (HepG2 [11]): 34.03%; Activity (HepG2 [12]): 25.75%; Activity (HepG2 [13]): 27.02%; Activity (HepG2 [14]): 29.86%; Activity (HepG2 [15]): Dose-dependent effect; Activity (HepG2 [16]): 28.08%; Activity (HepG2 [17]): 31.26%; Ratio IC50 (HepG2 [18]): 3; Activity (HepG2 [19]): 28.28%; Activity (HepG2 [20]): 31.94%; Activity (HepG2 [21]): 30.83%
